The values below come from publication PMC10884431 (Heliyon, 2024).

As a reminder, the inhibition is how much of the control response was suppressed.

The subject of one data set is alpha-glucosidase. The settings on record: from the lichen Parmotrema dilatatum; cited from earlier work.
The next data set concerns macrophages. Nature of the data set: Nitric oxide. The class given is cell-based. The settings on record: positive control at 5 μM. The procedure, abridged:
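NO production measured by absorbance at 540 nm on a microplate reader. The assay was run in triplicate and repeated in three independent experiments.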

Data set [1] addresses SARS-CoV-2 main protease (M^pro) (Severe acute respiratory syndrome coronavirus 2, UniProt P0DTD1). The data set can be described thus: M^pro inhibition assay. It counts as biochemical. The settings on record: read-out: SARS-CoV-2 M^pro inhibition percentage, reference at 1 μM.
In data set [2] the target is HIV-1 reverse transcriptase (Human immunodeficiency virus type 1 group M subtype B, UniProt P03366). Nature of the data set: HIV-1 reverse transcriptase inhibition assay. The class given is biochemical. The settings on record: positive control at 1 μM. The method in brief: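 Test compound in DMSO is added, then reverse transcriptase (25 nM solution), and the mix is held 30 min at room temperature. The reaction is stopped with EDTA, PicoGreen is added and endpoint fluorescence is read at 485/535 nm. % inhibition is taken against a DMSO control, minus an EDTA-pretreated blank. Nevirapine is the reference.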

For `COC(=O)c1c(C)c(Cc2c(O)c(Oc3c(C=O)c(O)cc(C)c3C(=O)OC)c3c(c2O)C(=O)O[C@@H]3O)c(O)c(C=O)c1O` [parmetherines A], the “Alpha-glucosidase inhibition (in words)” value in the data set on alpha-glucosidase is listed as “strong”. For the compound `COC(=O)c1c(C)c(Cc2c(O)c(Oc3c(C=O)c(O)cc(C)c3C(=O)OC)c3c(c2O)C(=O)O[C@@H]3OC)c(O)c(C=O)c1O` [parmetherines B], the “Alpha-glucosidase inhibition (in words)” value in the data set on alpha-glucosidase was “strong”. As for `Cc1ccc(S(=O)(=O)/C=C/C#N)cc1` [Bay 11–7082], the “% NO inhibition ±SD” value in the data set with macrophages came out at 72.5 ± 3.9%. For the same compound, in the data set with macrophages (NO assay), the “% Cell viability ±SD” value is 82.7 ± 5.3%. For `Cc1cccc(C)c1OCC(=O)N[C@@H](Cc1ccccc1)[C@@H](O)C[C@H](Cc1ccccc1)NC(=O)[C@H](C(C)C)N1CCCNC1=O` [Lopinavir], in data set [1], the inhibition at 1 µM was determined as 47.7 ± 1.7%. With `Cc1ccnc2c1NC(=O)c1cccnc1N2C1CC1` [Nevirapine], the “HIV-1 reverse transcriptase inhibition percentage” value in data set [2] was 38.3 ± 2.5%.
